Compound activity deposited in PubChem BioAssay by several laboratories.
In the library only some 7.2% were active in any assay of this set; here they are far more common.
BAP1 block: inhibitors of BAP1 deubiquitinase, primary screen, biochemical, Ub-AMC fluorescence, kinetic; Ubiquitin carboxyl-terminal hydrolase BAP1 (Homo sapiens), Q92560; recombinant BAP1, Ub-AMC hydrolysis fluorescence kinetic; active compounds read low; calls only at 20 µM; hit rate 0.48% among 72,000;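 active = activity remaining at or below 50% of control, provided the compound also passes the data quality filters; inactive = the rest, including low values that fail the filters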;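 also: 100% = DMSO wells rate and 0% = substrate alone blank rate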
D1 mod: D1 CRE-luciferase signal change, two-sided – cell-based, HEK293 D1, dopamine EC30, D1 allosteric modulator project, primary screen. B-score at 10 µM. hit rate 5.9% among 58,000. dopamine EC30 potentiation; actives deviate in either direction. D(1A) dopamine receptor (Homo sapiens), P21728;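 active = luminescence count or its row- and column-corrected plate score outside the 99.7% band of the plate's sample wells, on either side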
M1 antag: antagonists of rat M1 muscarinic receptor; Muscarinic acetylcholine receptor M1 (Rattus norvegicus), P08482; CHO-M1 cells, Fluo-4 calcium, ACh EC80 antagonist mode; active compounds read low; B-score at 10 µM; hit rate 3.4% among 64,000; AID 628, 2007;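 active = calcium fluorescence response, raw or row-and-column corrected B-score, differing from the plate sample mean either way at a set confidence level, mostly lower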
HEK293 NFkB inh: inhibitors of PMA/ionomycin-induced NF-kB reporter, primary screen, antigen receptor NF-kB inhibitor project, cell-based, HEK-293 luciferase reporter, luminescence | HEK-293 NF-kB luciferase reporter | inhibition, % at 3 µM | hit rate 0.21% among 62,000 | AID 465, 2006;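 active = inhibition above the mean of all tested compounds plus 3 SD, cut at about 40% in these data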;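 also: 0% = stimulated DMSO wells and 100% = 10 µM reference inhibitor 5653914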
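System: NF-kB luciferase reporter HEK-293 cells | Replication: Single test | Control set: DMSO vs reference inhibitor | Evaluation: % inhibition | Schedule: 1 h pretreatment, 16 h stimulation, 37 °C | Probe or stimulus: PMA with ionomycin | Compound dosing: One dose, 3 µM | Detection: Luciferase luminescence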
DAT uptake mod: changed hDAT dopamine uptake under cocaine IC80, either direction, primary screen, cocaine antagonist project, cell-based, LLC-PK1 hDAT, [14C]-dopamine uptake, MLSMR. Sodium-dependent dopamine transporter (Homo sapiens), Q01959. hit rate 1.3% among 110,000. B-score at 10 µM. AID 449768, 2010. LLC-PK1 hDAT cells, [14C]-dopamine uptake with cocaine IC80; actives deviate in either direction;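 active = Z score or B-score, a plate-position-corrected score, falls beyond the plate's 99.7% confidence bounds, in either direction; inactive = both scores lie inside the 99.7% bounds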;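 also: scored against the spread of the other compound wells on the same plate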
Target sequence (Q01959 whole entry, looked up): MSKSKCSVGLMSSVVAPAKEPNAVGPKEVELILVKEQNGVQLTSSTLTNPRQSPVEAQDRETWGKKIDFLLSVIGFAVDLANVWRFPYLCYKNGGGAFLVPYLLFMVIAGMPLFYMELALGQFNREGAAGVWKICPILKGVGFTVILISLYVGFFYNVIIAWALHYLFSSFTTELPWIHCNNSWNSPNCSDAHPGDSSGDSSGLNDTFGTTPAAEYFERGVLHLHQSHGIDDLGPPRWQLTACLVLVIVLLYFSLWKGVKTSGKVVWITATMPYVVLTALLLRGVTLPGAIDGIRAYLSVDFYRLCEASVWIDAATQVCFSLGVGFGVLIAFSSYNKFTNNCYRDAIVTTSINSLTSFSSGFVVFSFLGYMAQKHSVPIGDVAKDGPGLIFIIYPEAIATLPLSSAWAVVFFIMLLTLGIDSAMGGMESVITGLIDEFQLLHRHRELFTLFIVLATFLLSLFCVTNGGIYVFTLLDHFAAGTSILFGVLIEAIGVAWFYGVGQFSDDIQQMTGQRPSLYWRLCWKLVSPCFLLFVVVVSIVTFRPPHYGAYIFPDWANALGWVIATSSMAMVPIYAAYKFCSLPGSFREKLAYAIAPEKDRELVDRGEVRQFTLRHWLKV
M1 agonist: M1 muscarinic receptor agonists, primary screen, CHO-M1 cells, Fluo-4 calcium, agonist mode | AID 626, 2007 | B-score at 10 µM | Muscarinic acetylcholine receptor M1 | Fluo-4 calcium fluorescence; active compounds read high | hit rate 3% among 64,000;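 active = fluorescence rise, raw or as B-score row- and column-corrected plate score, outside the 99.7% band of its plate's samples, either direction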
M1 agonist conf: rat M1 muscarinic receptor agonists, confirmation, CHO-M1 cells, Fluo-4 calcium, duplicate retest; Fluo-4 calcium fluorescence, agonist mode; actives lie on both sides; fluorescence change (max-min) at 10 µM; hit rate 19% among 1,700; AID 1488, 2009; shares compounds with M1 agonist;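 active = fluorescence change differs from the solvent-only DMSO control mean at a set confidence level in both duplicate runs; inconclusive = differs from solvent-only control mean in just one of two runs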;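 also: an EC20 dose of acetylcholine follows compound addition during the same imaging run; raw fluorescence intensity difference in instrument units with no normalization to controls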
M4 ag counter: agonist activity at rat M4 receptor, confirmation, counter-screen for M1 allosteric modulator project, cell-based, agonist mode | fluorescence change (max-min) at 10 µM | CHO M4/Gqi5 cells, Fluo-4 calcium fluorescence; actives lie on both sides | AID 1741, 2009 | hit rate 9% among 1,700 | shares compounds with M1 agonist;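 active = fluorescence change differing from the plate's solvent-only control wells at 99.7% confidence in both duplicates, whether higher or lower; inconclusive = differs from solvent controls in only one of two duplicates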
* marks the source's active call; other numbers are inactive results; i = inactive; ? = inconclusive; . = no result given.

SMILES	BAP1 block	D1 mod	M1 antag	HEK293 NFkB inh	DAT uptake mod	M1 agonist	M1 agonist conf	M4 ag counter
CCOc1ccc2nc(NC(=O)c3ccc(Cl)s3)sc2c1	i	.	.	.	.	.	.	.
O=C(Nc1cccc(Br)c1)c1cccc(S(=O)(=O)N2CCCCCC2)c1	i	.	.	.	.	.	.	.
Cc1ccc(N2C(=O)[C@@H]3C(c4ccc(F)cc4)=NO[C@@H]3C2=O)cc1	i	0.0524	-0.368	6.7	-1.77	6.65*	?	-34.6
C=CCSc1nnc(-c2ccncc2)n1-c1ccc(OCC)cc1	i	0.029	0.624	19.8	0.809	1.73*	-12.4	-25.1
Cc1ccc(CSc2nc3c(c(=O)[nH]2)CCC3)cc1	i	0.698	0.68	.	-1.08	2.32*	28.3	-5.35
Cc1c(C(=O)O)oc2ccc(S(=O)(=O)N3CC(C)CC(C)C3)cc12 (centres undefined)	i	-1	-11.1*	-22.2	-0.00498	10.7*	-10.3	?
Cc1cc(N2CCN(S(=O)(=O)c3ccc(Cl)cc3)CC2)c2ccccc2n1	.	-3.05	-7.43*	.	0.0462	5.23*	-9.99	-16
O=C(CSc1n[nH]c(-c2ccccc2O)n1)N1CCCc2ccccc21	i	-1.03	1.25	8.4	-0.302	11.1*	?	-47.6
Cc1cccnc1Nc1nc(-c2ccccn2)cs1	.	.	.	.	-0.734	.	.	.
Cc1cccc(OCC(=O)N2CCN(C(=O)COc3cccc(C)c3)CC2)c1	i	.	.	.	.	.	.	.
COc1ccc(-c2noc(N3CCC(C(=O)N4CCN(c5ccccn5)CC4)CC3)n2)cc1	i	-1.54	-2.17	14.1	0.517	2.39*	17.8	-12.7
Cc1ccc(-c2nc3ccccc3[nH]2)s1	.	-2.12	0.215	-40.7	1.55	-0.57	.	.
CC1=C(C(=O)OCC2CCCCC2)C(c2cccc(Cl)c2)NC(=O)N1 (centres undefined)	i	.	.	.	.	.	.	.
O=C(CCN1CCCC1)NCC1COc2ccccc2O1 (centres undefined)	i	.	.	.	.	.	.	.
Cc1nc2nc(-c3ccco3)[nH]n2c(=O)c1Cc1ccccc1	i	-1.06	1.07	1.4	-0.91	3.6*	-10.2	-27.1
Cc1ccc2nc(/C(C#N)=N/O)[nH]c2c1	i	0.022	1.24	9.2	0.873	3.56*	?	-33
CCC(C)NC(=O)c1cc2nc(-c3cccs3)cc(C(F)(F)F)n2n1 (centres undefined)	i	.	.	.	.	.	.	.
COc1cc([N+](=O)[O-])cc(C=Nc2cccc(C(=O)Nc3cccc4ccccc34)c2)c1O	i	.	.	.	.	.	.	.
CCOC(=O)C1C(c2cccc([N+](=O)[O-])c2)NC(=S)NC1(O)C(F)(F)F (centres undefined)	i	.	.	.	.	.	.	.
Cc1ccc(S(=O)(=O)c2cccc(S(=O)(=O)N3CCCC3)c2)cc1S(=O)(=O)N1CCCC1	.	0.000304	-6.43*	20.9	-0.666	4.18*	-12.6	?
Cc1ccc2c(c1)nnn2C1CCN(CC(=O)Nc2ccccc2N2CCOCC2)CC1	i	-0.218	-0.0469	-2.6	1.48	2.91*	-11.6	-5.69
CCOC(=O)N1CCC(NC(=O)C2CCCN(Cc3nc(-c4cccc(Cl)c4)oc3C)C2)CC1 (centres undefined)	i	-2.27	-4.35*	8.9	0.927	10*	-5.44	-56.5
CCC(Sc1nc(N)cc(=O)[nH]1)C(=O)NC(C(=O)OC)c1ccccc1 (centres undefined)	i	-0.615	0.868	9.3	-1.73	3.23*	-10.9	-43.8
COc1ccccc1OCC(O)Cn1c(Br)nc2c1c(=O)[nH]c(=O)n2C (centres undefined)	i	-1.36	-0.124	17.7	-0.305	4.03*	-11.5	-21.3
COc1ccc(NC(=O)C2CCCN(S(=O)(=O)c3cccc4cccnc34)C2)c(OC)c1 (centres undefined)	i	-0.967	-0.217	9.1	-0.815	3.13*	-32.4*	?
SMILES	BAP1 block	D1 mod	M1 antag	HEK293 NFkB inh	DAT uptake mod	M1 agonist	M1 agonist conf	M4 ag counter
CCCn1nc(-c2ccccc2)c2nc3ccccc3nc21	i	2	0.498	3.1	0.147	475*	492*	1201*
COc1cc([N+](=O)[O-])ccc1N1C(=O)c2cccc([N+](=O)[O-])c2C1=O	i	.	.	.	.	.	.	.
CC1CC(C)CN(c2nc3c(c(=O)n(C)c(=O)n3C)n2Cc2ccc(Cl)cc2)C1 (centres undefined)	i	.	.	.	.	.	.	.
Cc1nn(-c2ccccc2)c(C)c1Sc1ccc(Br)cc1	i	.	.	.	.	.	.	.
O=C(CN1C2=NCCCN2c2ccccc21)c1cccc2ccccc12	i	.	.	.	.	.	.	.
Nc1c(C(=O)NCc2ccc3c(c2)OCO3)c2nc3ccccc3nc2n1CCCN1CCOCC1	i	-1.4	0.0359	15.5	1.13	-2.57*	-8.62	-47.9
COc1cc2ccccc2cc1C(=O)Nc1nc(-c2ccc(I)cc2)cs1	i	.	.	.	.	.	.	.
Cc1noc(C)c1COC(=O)c1cccc(S(=O)(=O)N2CCCCCC2)c1	i	-1.06	-2.22	25.4	0.772	3.06*	-16.8	-39
Cc1oc2nc(SCCCC(=O)NCCCO)nc(N)c2c1C	i	0.99	0.729	.	-1.03	4.64*	?	?
CC1(C)Cc2c(C#N)c(N)sc(=S)c2CS1	i	2.4	0.478	11.8	-0.358	0.439	.	.
O=C(O)CCC(=O)Nc1ccccc1F	i	.	.	.	.	.	.	.
O=C(CN1CCN(c2ccccc2)CC1)Nc1ccc(-n2cnnn2)cc1	i	-0.386	-0.439	-0.5	-0.0331	51.1*	1.11	-36.2
CCCCS(=O)(=O)Nc1ccc(Cc2ccncc2)cc1	i	-0.0412	0.0468	-0.2	0.793	3.2*	?	-38.8
C=CCCC(C)(O)C#CCN1CCCCC1 (centres undefined)	i	.	.	.	.	.	.	.
